Consider 5 molecules from ChEMBL document CHEMBL3856208, “Lupane and 18α-oleanane derivatives substituted in the position 2, their cytotoxicity and influence on cancer cells” (Eur J Med Chem, 2016).

Data set [1] concerns CCRF-CEM. As to the kind of experiment: Inhibition of RNA synthesis in human CCRF-CEM cells assessed as decrease in BrU incorporation by measuring synthesized RNA levels at 4.6 uM after 24 hrs by propidium iodide staining-based flow cytometric method (reference value: 43.37%). Type of data set: functional. Set-up: scale not given: the % may be the effect or the level left. A general note: A flow cytometer gives signals particle by particle.

A short description of data set [2]: Cytotoxicity against human CCRF-CEM cells after 72 hrs by MTS assay. Format: functional, cell-based. An outline of the steps: (§1)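 Cells seeded at 25000–35000 cells/mL, compounds from DMSO dosed at time zero as four-fold dilutions. Exposure 72 h at 37 °C, 5% CO2, with MTS added for 1–4 h and OD read at 490 nm. Survival expressed as % of mean control OD, with IC50 from dose-response curves. Run as technical duplicates in at least three biological replicates.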
(In general: Tetrazolium dyes change colour on reduction, which living cells bring about.)

A short description of data set [3]: Cytotoxicity against human CEM/DNR cells after 72 hrs by MTS assay. Type of data set: functional, cell-based. An outline of the steps:
as §1

The nature of data set [4]: Cytotoxicity against human K562 cells after 72 hrs by MTS assay. Type of data set: functional, cell-based. The following applies: K562, 72 h. The procedure, abridged:
as §1

The nature of data set [5]: Cytotoxicity against human K562-TAX cells after 72 hrs by MTS assay. Format: functional, cell-based. The procedure, abridged:
as §1

The nature of data set [6]: Cytotoxicity against human A549 cells after 72 hrs by MTS assay. The following applies: A549, 72 h. Type of data set: functional, cell-based. The procedure, abridged:
as §1

A short description of data set [7]: Cytotoxicity against human HCT116 cells after 72 hrs by MTS assay. The following applies: HCT-116, 72 h. Format: functional, cell-based. The procedure, abridged:
as §1

Data set [8] can be described thus: Cytotoxicity against p53 deficient human HCT116 cells after 72 hrs by MTS assay. Format: functional, cell-based. The following applies: HCT-116, 72 h. The procedure, abridged: as §1
Data set [9] is described as follows: Cytotoxicity against human U2OS cells after 72 hrs by MTS assay. Format: functional, cell-based. An outline of the steps:
as §1

Data set [10] in a line: Cytotoxicity against human BJ cells after 72 hrs by MTS assay. Type of data set: toxicity, cell-based. An outline of the steps:
as §1

Data set [11] is described as follows: Cytotoxicity against human MRC5 cells after 72 hrs by MTS assay. Type of data set: toxicity, cell-based. The procedure, abridged: as §1
A short description of data set [12]: Therapeutic index, ratio of IC50 for human BJ cells to IC50 for human CCRF-CEM cells. Format: cell-based. The note with it: BJ cells versus CCRF-CEM cells, read-out: Ratio IC50.
Data set [13] in a line: Therapeutic index, ratio of IC50 for human MRC5 cells to IC50 for human CCRF-CEM cells. The note with it: MRC5 cells versus CCRF-CEM cells, read-out: Ratio IC50. Type of data set: cell-based.
A short description of data set [14]: Cell cycle arrest in human CCRF-CEM cells assessed as accumulation at sub G1 phase at 4.6 uM after 24 hrs by propidium iodide staining-based flow cytometric method (reference value: 1.8%). Format: functional.
A short description of data set [15]: Cell cycle arrest in human CCRF-CEM cells assessed as accumulation at sub G1 phase at 23 uM after 24 hrs by propidium iodide staining-based flow cytometric method (reference value: 1.8%). Format: functional.
Data set [16] is described as follows: Cell cycle arrest in human CCRF-CEM cells assessed as accumulation at G0/G1 phase at 4.6 uM after 24 hrs by propidium iodide staining-based flow cytometric method (reference value: 36.41%). Format: functional.
Data set [17] is described as follows: Cell cycle arrest in human CCRF-CEM cells assessed as accumulation at G0/G1 phase at 23 uM after 24 hrs by propidium iodide staining-based flow cytometric method (reference value: 36.41%). Type of data set: functional.
Data set [18] can be described thus: Cell cycle arrest in human CCRF-CEM cells assessed as accumulation at S phase at 4.6 uM after 24 hrs by propidium iodide staining-based flow cytometric method (reference value: 50.33%). Type of data set: functional.
The nature of data set [19]: Cell cycle arrest in human CCRF-CEM cells assessed as accumulation at S phase at 23 uM after 24 hrs by propidium iodide staining-based flow cytometric method (reference value: 50.33%). Format: functional.
A short description of data set [20]: Cell cycle arrest in human CCRF-CEM cells assessed as accumulation at G2/M phase at 4.6 uM after 24 hrs by propidium iodide staining-based flow cytometric method (reference value: 13.28%). Format: functional.
The nature of data set [21]: Cell cycle arrest in human CCRF-CEM cells assessed as accumulation at G2/M phase at 23 uM after 24 hrs by propidium iodide staining-based flow cytometric method (reference value: 13.28%). Type of data set: functional.
Data set [22] relates to CCRF-CEM. As to the kind of experiment: Mitotic arrest in human CCRF-CEM cells assessed as phosphorylation of histone-3 at Ser10 at 4.6 uM after 24 hrs by flow cytometric method (reference value: 1.66%). Type of data set: functional.
Data set [23] relates to CCRF-CEM. In words: Inhibition of DNA synthesis in human CCRF-CEM cells assessed as decrease in BrdU incorporation by measuring synthesized DNA levels at 4.6 uM after 24 hrs by propidium iodide staining-based flow cytometric method (reference value: 56.37%). Set-up: scale not given: the % may be the effect or the level left. Type of data set: functional. An outline of the steps:
(§2)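 CCRF-CEM cells were cultured and treated as for cell cycle analysis, then pulse-labeled with 10 µM BrDU for 30 min before harvest. Cells were ethanol-fixed, DNA-denatured in 2 M HCl for 30 min at room temperature, and neutralized with 0.1 M borax. Staining used anti-BrDU, then anti-mouse-FITC, then PI (0.1 mg/mL) with RNase A (0.5 mg/mL) for 1 h. Read-out was 488 nm flow cytometry.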

The test system of data set [24] is CCRF-CEM. In words: Inhibition of DNA synthesis in human CCRF-CEM cells assessed as decrease in BrdU incorporation by measuring synthesized DNA levels at 23 uM after 24 hrs by propidium iodide staining-based flow cytometric method (reference value: 56.37%). Type of data set: functional. Set-up: scale not given: the % may be the effect or the level left. An outline of the steps:
as §2
Background: Uptake of a labelled nucleoside into DNA is a usual measure of proliferation.

Data set [25] concerns CCRF-CEM. In words: Inhibition of RNA synthesis in human CCRF-CEM cells assessed as decrease in BrU incorporation by measuring synthesized RNA levels at 23 uM after 24 hrs by propidium iodide staining-based flow cytometric method (reference value: 43.37%). Format: functional. Set-up: scale not given: the % may be the effect or the level left.
For data set [26], the system named is CCRF-CEM. As to the kind of experiment: Mitotic arrest in human CCRF-CEM cells assessed as phosphorylation of histone-3 at Ser10 at 23 uM after 24 hrs by flow cytometric method (reference value: 1.66%).

Take `CC1(C)CC[C@]23CC[C@]4(C)[C@H](CC[C@@H]5[C@@]6(C)CC(N)[C@H](O)C(C)(C)[C@@H]6CC[C@]54C)[C@H]2[C@H]1OC3` (some centres undefined): the Activity in the data set with CCRF-CEM [1] worked out at 42.98%; in data set [14] it was 2.79%; in data set [15], 7.1%; in [16], 40.7%; in data set [17], 28.9%; in [18] it was 47.8%. Also, the Activity came out at 54.9% in [19]; 11.5% in data set [20]; 16.2% in data set [21]; 1.44% in the data set on CCRF-CEM [22]; 53.53% with CCRF-CEM [23]; 1.88% with CCRF-CEM [24]. Besides, the Activity in the data set on CCRF-CEM [25] was 2.23%; in the data set with CCRF-CEM [26], 0.49%. Besides, the 50% inhibitory concentration (IC50) (commonly the concentration at which inhibition is half-maximal) was 4.6 to 5 µM in [2]; 5.9 µM in data set [3]; 4.5 µM in data set [4]; 3.9 µM in data set [5]; 6.2 µM in data set [6]; 4.9 µM in data set [7]. For the same molecule, the figures for the IC50 in data set [8] and in [9] were 4.8 µM and 6.2 µM, respectively. Besides, the IC50 at 72 h in [10] was 7.1 µM; in data set [11] it was 6.3 µM. In addition, the selectivity ratio in [12] and in data set [13] was 1.4 in each case.

Regarding `COC(=O)[C@]12CC[C@@H](C(C)C)[C@@H]1[C@H]1CC[C@@H]3[C@@]4(C)CC(S)C(=O)C(C)(C)[C@@H]4CC[C@@]3(C)[C@]1(C)CC2` (some centres undefined), the IC50 in [2] is 40 to 45.3 µM; in [3], greater than 50 µM; in data set [4], greater than 50 µM; in data set [5] it was greater than 50 µM; in [6] it was greater than 50 µM; in data set [7], greater than 50 µM. Also, the IC50 in [8] and in data set [9] was greater than 50 µM each time. The IC50 at 72 h in data set [10] and in data set [11] was greater than 50 µM throughout. For the same molecule, the selectivity ratio in [12] and in [13] was greater than 1.1 throughout.

Take `CC(=O)NC1C[C@]2(C)[C@H]3CC[C@@H]4[C@H]5[C@H]6OC[C@@]5(CCC6(C)C)CC[C@@]4(C)[C@]3(C)CC[C@H]2C(C)(C)C1=O` (some centres undefined): the IC50 in [2] was 32 to 32.2 µM; in data set [3], greater than 50 µM; in data set [4] it was 32.4 µM; in [5] it was greater than 50 µM; in data set [6], greater than 50 µM; in data set [7], 42.9 µM. The IC50 in data set [8] is 38.7 µM; in data set [9], greater than 50 µM. Moreover, the figures for the half-inhibitory concentration (IC50) at 72 h in data set [10] and in data set [11] were greater than 50 µM and 21.6 µM, respectively. Moreover, the selectivity ratio in data set [12] and in data set [13] was greater than 1.1 each time.

Regarding `CC(C)[C@@H]1CC[C@]2(C(=O)O)CC[C@]3(C)[C@H](CC[C@@H]4[C@@]5(C)CC([N+](=O)[O-])=C(O)C(C)(C)[C@@H]5CC[C@]43C)[C@@H]12`, the IC50 was 31.8 to 32 µM in [2]; 36.1 µM in data set [3]; 10.1 µM in data set [4]; 20.6 µM in data set [5]; 31.3 µM in [6]; greater than 50 µM in [7]. The IC50 in [8] and in data set [9] was greater than 50 µM in each case. The IC50 at 72 h in [10] and in [11] was greater than 50 µM in each case. The selectivity ratio in data set [12] and in data set [13] was greater than 1.6 throughout.

For the molecule `CC1(C)CC[C@]23CC[C@]4(C)[C@H](CC[C@@H]5[C@@]6(C)C=C(O)C(=O)C(C)(C)[C@@H]6CC[C@]54C)[C@H]2[C@H]1OC3`, the IC50 in [2] was 13 to 13.1 µM; in [3], greater than 50 µM; in [4] it was 16.9 µM; in [5], 45.3 µM; in data set [6] it was greater than 50 µM; in data set [7], 41.6 µM. Further, the IC50 in [8] was determined as 33.4 µM; in data set [9], 45.8 µM. Moreover, the IC50 at 72 h in data set [10] was greater than 50 µM; in data set [11], 25.4 µM. The selectivity ratio in data set [12] and in data set [13] was greater than 2.9 in each case.
